Assay results as given in paper PMC8742645 (Clinical and Translational Science, 2021).
Several values for one entry are separate records, joined by “and”; a condition that tells them apart may be missing. Equal values may be shown once. Read-outs that look alike come from different tables or passages of the source. Marks after values point to notes of the source that are not given here.

Assays:
[1] = system: Caco-2 cells; test: Caco-2 permeability of remibrutinib; type: in vitro ADME; conditions: Caco-2, passive
Procedure, shortened: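 Human Caco-2 cell system, also used to test the compound as a substrate of ATP-binding cassette efflux transporters (P-gp). Passive apparent permeability (Papp, cm/s) was taken from these experiments to predict the fraction absorbed (Fa) in the PBPK model.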

[2] = type: in vivo, human; conditions: for Vd: 100 µg; for half-life / Tmax: whole blood; for half-life: t 1/2, arithmetic mean; for Tmax: po
Procedure, shortened: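 Healthy adults, open-label single-sequence three-period crossover. Oral doses: 50 mg alone (day 3, 1 h after 240 ml 10% glucose), 20 mg 1 h after 240 ml grapefruit juice, and 20 mg 1 h after the second ritonavir 100 mg dose. Stable-isotope-labelled i.v. microtracer 100 µg given 2 h post-oral in periods 1 and 3. Blood measured by LC-MS/MS; dose-normalised; mixed-ANOVA geometric mean ratios.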

[3] = system: CYP3A4/5; test: Correlation analysis with HLM from 16 individual donors; type: in vitro ADME, human
[4] = system: human liver microsomes; test: Oxidative metabolism kinetics in pooled HLM; type: in vitro ADME
[5] = Single and multiple ascending dose study, observed PK; type: in vivo, human
[6] = molecular target: CYP3A5 (Homo sapiens, UniProt P20815); test: Recombinant human CYP enzyme kinetics; type: in vitro ADME
CYP3A5, sequence (P20815 whole entry): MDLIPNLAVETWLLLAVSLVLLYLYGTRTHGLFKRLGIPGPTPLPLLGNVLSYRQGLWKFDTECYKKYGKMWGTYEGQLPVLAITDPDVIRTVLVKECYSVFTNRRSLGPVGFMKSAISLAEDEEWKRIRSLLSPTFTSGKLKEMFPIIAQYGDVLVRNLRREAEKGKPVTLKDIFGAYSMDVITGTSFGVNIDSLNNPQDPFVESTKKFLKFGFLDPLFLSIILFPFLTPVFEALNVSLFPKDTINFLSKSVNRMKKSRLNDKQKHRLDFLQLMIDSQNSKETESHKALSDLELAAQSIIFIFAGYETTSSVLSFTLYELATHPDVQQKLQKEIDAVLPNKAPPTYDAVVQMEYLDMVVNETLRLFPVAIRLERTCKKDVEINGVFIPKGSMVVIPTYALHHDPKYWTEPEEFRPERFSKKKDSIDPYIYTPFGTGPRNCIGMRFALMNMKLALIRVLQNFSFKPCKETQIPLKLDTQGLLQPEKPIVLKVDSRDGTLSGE

[7] = molecular target: CYP3A4 (Homo sapiens, UniProt P08684); type: in vitro ADME
CYP3A4, sequence (P08684 whole entry): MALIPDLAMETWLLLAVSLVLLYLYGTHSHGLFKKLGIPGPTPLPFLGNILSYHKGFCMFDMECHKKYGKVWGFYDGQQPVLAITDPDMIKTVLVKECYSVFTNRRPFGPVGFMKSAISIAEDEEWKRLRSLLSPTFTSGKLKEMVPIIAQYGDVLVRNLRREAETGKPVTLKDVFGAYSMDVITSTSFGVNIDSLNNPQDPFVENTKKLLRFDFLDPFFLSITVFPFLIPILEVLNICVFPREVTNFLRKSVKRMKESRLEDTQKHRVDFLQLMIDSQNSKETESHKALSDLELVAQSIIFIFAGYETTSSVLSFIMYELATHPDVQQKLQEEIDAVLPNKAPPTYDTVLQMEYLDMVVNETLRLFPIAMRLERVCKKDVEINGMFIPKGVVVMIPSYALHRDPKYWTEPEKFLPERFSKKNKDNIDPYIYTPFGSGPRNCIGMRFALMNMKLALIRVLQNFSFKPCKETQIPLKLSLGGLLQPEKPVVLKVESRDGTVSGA

[8] = system: hepatic uptake transporters; test: Cellular uptake in suspensions of cryo-preserved human hepatocytes; type: in vitro ADME; conditions: suspended human hepatocytes
[9] = rat in vivo; ref data on file, Novartis; cited from earlier work
[10] = Clinical DDI study: safety; type: in vivo, human
[11] = DDI trial with CYP450 enzyme substrate cocktail, steady state; ref unpublished data, Schiller, Huth, Schuhler, Drollmann, Kaul, Woessner, et al. 2021; cited from earlier work
[12] = molecular target: CYP2C19 (Homo sapiens, UniProt P33261); test: Recombinant human CYP enzyme kinetics; type: in vitro ADME
CYP2C19, sequence (P33261 whole entry): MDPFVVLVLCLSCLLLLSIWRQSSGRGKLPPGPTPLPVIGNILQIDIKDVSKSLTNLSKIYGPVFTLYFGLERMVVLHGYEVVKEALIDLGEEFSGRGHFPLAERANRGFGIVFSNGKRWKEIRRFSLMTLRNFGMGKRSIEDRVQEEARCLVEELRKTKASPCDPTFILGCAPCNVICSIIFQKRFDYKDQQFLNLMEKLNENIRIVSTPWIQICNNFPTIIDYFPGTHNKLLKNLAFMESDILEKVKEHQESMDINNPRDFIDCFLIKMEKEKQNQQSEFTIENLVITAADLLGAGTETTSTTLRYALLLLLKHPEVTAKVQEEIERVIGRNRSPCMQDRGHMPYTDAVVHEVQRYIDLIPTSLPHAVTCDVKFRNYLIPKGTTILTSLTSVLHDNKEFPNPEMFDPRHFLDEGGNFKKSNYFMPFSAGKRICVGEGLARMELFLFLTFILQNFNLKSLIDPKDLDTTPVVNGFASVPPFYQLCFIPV

[13] = molecular target: T1, CYP2B6 (Homo sapiens, UniProt P20813); test: Recombinant human CYP enzyme kinetics; type: in vitro ADME
T1 sequence (P20813 1-491): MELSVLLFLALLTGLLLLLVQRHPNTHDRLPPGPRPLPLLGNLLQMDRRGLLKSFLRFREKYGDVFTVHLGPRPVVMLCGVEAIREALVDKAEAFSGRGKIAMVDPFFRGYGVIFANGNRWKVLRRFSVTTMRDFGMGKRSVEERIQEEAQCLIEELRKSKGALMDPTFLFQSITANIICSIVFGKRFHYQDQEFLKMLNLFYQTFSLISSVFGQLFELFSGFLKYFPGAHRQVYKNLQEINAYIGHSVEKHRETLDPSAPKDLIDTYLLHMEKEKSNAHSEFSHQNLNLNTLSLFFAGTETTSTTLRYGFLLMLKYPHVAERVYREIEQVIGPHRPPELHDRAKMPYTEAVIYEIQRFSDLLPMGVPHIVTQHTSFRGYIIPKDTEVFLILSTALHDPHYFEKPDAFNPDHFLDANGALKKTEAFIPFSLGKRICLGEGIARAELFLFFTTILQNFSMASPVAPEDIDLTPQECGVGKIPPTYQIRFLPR

[14] = molecular target: P-gp (Homo sapiens, UniProt P08183); test: Efflux transporter substrate assessment in Caco-2 cells; type: in vitro ADME
P-gp, sequence (P08183 whole entry): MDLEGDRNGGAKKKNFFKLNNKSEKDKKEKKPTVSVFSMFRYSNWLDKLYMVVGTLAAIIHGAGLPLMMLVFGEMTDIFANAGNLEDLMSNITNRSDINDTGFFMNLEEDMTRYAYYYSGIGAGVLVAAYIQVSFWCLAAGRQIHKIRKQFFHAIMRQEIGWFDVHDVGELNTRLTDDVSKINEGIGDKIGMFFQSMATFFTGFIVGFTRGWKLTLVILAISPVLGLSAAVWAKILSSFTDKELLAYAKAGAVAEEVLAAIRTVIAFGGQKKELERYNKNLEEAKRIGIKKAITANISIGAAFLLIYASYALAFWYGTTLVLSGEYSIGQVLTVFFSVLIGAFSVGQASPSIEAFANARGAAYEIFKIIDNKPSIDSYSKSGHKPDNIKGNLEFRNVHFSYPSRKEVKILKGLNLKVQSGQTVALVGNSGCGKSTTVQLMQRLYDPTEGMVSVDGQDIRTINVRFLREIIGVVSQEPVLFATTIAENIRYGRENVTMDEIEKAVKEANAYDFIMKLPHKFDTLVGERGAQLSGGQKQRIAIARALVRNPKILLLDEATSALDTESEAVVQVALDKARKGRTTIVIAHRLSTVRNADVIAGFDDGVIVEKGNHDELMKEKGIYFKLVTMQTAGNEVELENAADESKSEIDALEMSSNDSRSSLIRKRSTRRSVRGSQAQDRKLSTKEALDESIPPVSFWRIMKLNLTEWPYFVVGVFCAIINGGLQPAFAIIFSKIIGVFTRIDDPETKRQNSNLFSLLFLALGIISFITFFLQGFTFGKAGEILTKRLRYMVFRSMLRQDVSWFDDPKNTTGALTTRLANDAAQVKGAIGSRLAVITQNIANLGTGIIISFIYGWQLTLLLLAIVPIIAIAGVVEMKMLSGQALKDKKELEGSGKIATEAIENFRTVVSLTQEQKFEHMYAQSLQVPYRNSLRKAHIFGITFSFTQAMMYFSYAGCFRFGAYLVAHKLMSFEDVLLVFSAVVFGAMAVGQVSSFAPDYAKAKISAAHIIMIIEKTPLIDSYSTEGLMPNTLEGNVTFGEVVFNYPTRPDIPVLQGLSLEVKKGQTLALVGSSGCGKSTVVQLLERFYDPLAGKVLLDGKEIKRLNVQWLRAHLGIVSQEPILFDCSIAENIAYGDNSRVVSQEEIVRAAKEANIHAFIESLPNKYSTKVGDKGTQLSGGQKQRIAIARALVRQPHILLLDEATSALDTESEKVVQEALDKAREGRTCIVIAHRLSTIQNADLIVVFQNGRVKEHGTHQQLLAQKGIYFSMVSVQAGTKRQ

[15] = i.v., Period 1 remibrutinib alone day 3, Geo-mean (%CV)
[16] = i.v., Period 3 remibrutinib + ritonavir, Geo-mean (%CV)
[17] = oral, Period 1 alone 50 mg Day 3, Mean (SD)
[18] = oral, Period 2 20 mg + GFJ Day 5, Mean (SD)
[19] = oral, Period 3 20 mg + RTV Day 7, Mean (SD)
[20] = p.o., Period 1 remibrutinib alone, adjusted Geo-mean, 90% CI
[21] = p.o., Period 2 remibrutinib + grapefruit juice, adjusted Geo-mean, 90% CI
[22] = p.o., Period 3 remibrutinib + ritonavir, adjusted Geo-mean, 90% CI
[23] = p.o., grapefruit juice vs alone, Geo mean ratio, 90% CI
[24] = p.o., ritonavir vs alone, Geo-mean ratio, 90% CI

C=CC(=O)N(C)CCOc1c(N)ncnc1-c1cc(F)cc(NC(=O)c2ccc(C3CC3)cc2F)c1C [remibrutinib]
passive permeability (Papp) [1]: 16.5 10^-6 cm/s | F (absolute bioavailability) ([2]; Observed mean): 33.8 ± 11.5% | F inhibited ([2]; Observed mean, bioavailability in the presence of ritonavir): 80.9% and 80.9 ± 11.5% | Fg ([2]; Observed mean, from grapefruit juice AUC ratio): 78.9% and 78.9 ± 15.6% | Fa ([2]; Observed, calculated Fa = F/Fg/Fh): 86.9% and 86.9^e % | Fh ([2]; Observed, calculated Fh = AUCratio,iv/(AUCratio,po * Fg), ritonavir DDI study): 49.3^d % | fm (CYP3A4) ([2]; Observed, from i.v. exposure increase with ritonavir): 40% | CYP3A4-mediated hepatic first-pass metabolism (100%-Fh) ([2]; calculated): 50.7% | product of Fg and Fh ([2]; calculated / clinically determined values): 39% | Vd ([2]; human, blood, intravenous): 0.81 ± 0.22 L/kg | Vd ([2]; human, blood, iv): 63.1 L | clearance ([2]; human, blood, iv, 0.1 mg): 1170 mL/min | systemic CL as share of hepatic blood flow (87 L/h) ([2]; human, in vivo): ~ 80% | half-life ([2]; human, oral, 50 mg, remibrutinib alone): 6.58 h | half-life ([2]; human, oral, with RTV): 12.1 h | half-life ([2]; human, oral, with grapefruit juice): 7.13 h | Tmax ([2]; human, 50 mg, median, remibrutinib alone): 1 h | Tmax ([2]; human, 50 mg, minimum-maximum, remibrutinib alone): 0.5 to 2.5 h | Tmax ([2]; human, median, with RTV): 0.72 h | Tmax ([2]; human, median, with grapefruit juice): 0.73 h | Tmax ([2]; human, minimum-maximum, with RTV): 0.5 to 1.5 h | Tmax ([2]; human, minimum-maximum, with grapefruit juice): 0.5 to 2 h | AUC0-24 h norm by dose [2, 15]: 14.2 (21.8%) h*ng/ml/mg | AUCinf norm by dose [2, 15]: 14.5 (17.9%) h*ng/ml/mg | AUClast norm by dose [2, 15]: 13.9 (22.3%) h*ng/ml/mg | AUC0-24 h norm by dose [2, 16]: 23.8 (31.0%) h*ng/ml/mg | AUCinf norm by dose [2, 16]: 24.8 (33.3%) h*ng/ml/mg | AUClast norm by dose [2, 16]: 23.5 (31.0%) h*ng/ml/mg | AUC0-24 h norm by dose, Ratio period 3 / period 1 ([2]; i.v., ritonavir vs alone): 1.67 | AUCinf norm by dose, Ratio period 3 / period 1 ([2]; i.v., ritonavir vs alone): 1.70 | AUClast norm by dose, Ratio period 3 / period 1 ([2]; i.v., ritonavir vs alone): 1.68 | Cmax norm by dose, Ratio period 3 / period 1 ([2]; i.v., ritonavir vs alone): 0.89 | AUC0-24 h norm by dose [2, 17]: 4.89 ng·h/mL/mg | Cmax norm by dose [2, 17]: 2.77 ng/mL/mg | AUC0-24 h norm by dose [2, 18]: 6.28 ng·h/mL/mg | Cmax norm by dose [2, 18]: 3.27 ng/mL/mg | AUC0-24 h norm by dose [2, 19]: 20.3 ng·h/mL/mg | Cmax norm by dose [2, 19]: 9.00 ng/mL/mg | AUC0-24 h norm by dose [2, 20]: 4.49 (3.83, 5.26) h*ng/ml/mg | AUCinf norm by dose [2, 20]: 4.66 (3.92, 5.54) h*ng/ml/mg | AUClast norm by dose [2, 20]: 4.37 (3.73, 5.13) h*ng/ml/mg | Cmax norm by dose [2, 20]: 2.45 (1.99, 3.02) ng/ml/mg | AUC0-24 h norm by dose [2, 21]: 5.80 (4.95, 6.80) h*ng/ml/mg | AUCinf norm by dose [2, 21]: 5.98 (4.97, 7.19) h*ng/ml/mg | AUClast norm by dose [2, 21]: 5.80 (4.93, 6.81) h*ng/ml/mg | Cmax norm by dose [2, 21]: 3.03 (2.45, 3.75) ng/ml/mg | AUC0-24 h norm by dose [2, 22]: 19.2 (16.4, 22.5) h*ng/ml/mg | AUCinf norm by dose [2, 22]: 20.1 (16.9, 23.8) h*ng/ml/mg | AUClast norm by dose [2, 22]: 19.7 (16.7, 23.1) h*ng/ml/mg | Cmax norm by dose [2, 22]: 8.15 (6.59, 10.1) ng/ml/mg | AUCinf norm by dose, Ratio period 2 / period 1 [2, 23]: 1.28 (1.09, 1.51) | AUClast norm by dose, Ratio period 2 / period 1 [2, 23]: 1.33 (1.19, 1.47) | AUCinf norm by dose, Ratio period 3 / period 1 [2, 24]: 4.31 (3.76, 4.94) | AUClast norm by dose, Ratio period 3 / period 1 [2, 24]: 4.50 (4.05, 4.99) | correlation of metabolism rate with CYP3A4/5 activity, R ([3]; midazolam): 0.989 | correlation of metabolism rate with CYP3A4/5 activity, R ([3]; testosterone): 0.986 | apparent intrinsic affinity (Kmapp) [4]: 5.43 µM | maximal rate of metabolism (Vmax) [4]: 560.7 pmol/min/mg protein | AUC ratio day 12 to day 1 ([5]; declining over dose range 10-600 mg (TMDD effect)): 4.86 to 1.14 | fractional contribution of renal excretion to elimination ([5]; humans): about 1.8% | fm,CYP (contribution to oxidative hepatic metabolism) [6]: 0.8% | Vmax ([7]; CYP3A4): 16.3 pmol/min/pmol CYP | Km ([7]; read-out: Km,u, CYP3A4, unbound): 1.51 µM | uptake clearance with inhibitors of hepatic uptake transporters [8]: not affected | excretion of unchanged remibrutinib into the bile [9]: 0.4 % of the dose | tolerability ([10]; alone, with grapefruit juice, or with RTV, healthy participants): well‐tolerated | SAEs, deaths, high-grade AEs ([10]; during the trial): No SAEs, deaths, or AEs of high‐grade severity | clinical laboratory evaluations, vital signs, ECG ([10]; except isolated AE of mildly increased white blood cell count in one participant): no clinically relevant changes | AEs rated grade 1 of all AEs ([10]; occurring in 5 [29.4%] participants): 13/14 | observed AUCtau [11]: 916 ng·h/mL | observed Cmax [11]: 334 ng/mL | fm,CYP (contribution to oxidative hepatic metabolism) [12]: 1% | fm,CYP (contribution to oxidative hepatic metabolism) [13]: 0.3% | P-gp substrate [14]: identified as a P‐gp substrate
